# Results from ChEMBL document CHEMBL4814038, “Discovery of sertraline and its derivatives able to combat drug-resistant gastric cancer cell via inducing apoptosis” (Bioorg Med Chem Lett, 2021).
# The source made the active and inactive calls. The rule behind the calls is not given here.
# Assays:
# SGC-7901 [1] = assay: Antiproliferative activity against cisplatin resistant human SGC-7901 cells assessed as sensitizing activity at 20 uM in presence of cisplatin; assay type: functional, cell-based
# How it was run: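 Cisplatin-resistant SGC-7901/DDP cells treated with each compound at 20 μM in combination with DDP (15 μM). Sensitizing effect read as inhibition of proliferation.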
# SGC-7901 [2] = assay: Antiproliferative activity against cisplatin resistant human SGC-7901 cells assessed as sensitizing activity in presence of cisplatin; assay type: functional, cell-based
# How it was run: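 Cisplatin-resistant SGC-7901/DDP cells co-treated with DDP (15 μM) and compound over 1.0, 2.0, 4.0, 8.0, 12, 16, 20, 24 μM. IC50 derived from inhibition of proliferation.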
# SGC-7901 [3] = assay: Induction of apoptosis in human SGC-7901 cells assessed as early apoptotic cells at 3 uM by FITC/PI staining based flow cytometry analysis (reference value: 3.06 %); assay type: functional
# [4] = Effect on PI3K/AKT/mTOR signaling pathway in human SGC-7901 cells assessed as reduction in phosphorylated AKT expression at 3 to 6 uM by Western blotting analysis; assay type: cell-based; conditions: filed as modulator, dose 3-6 µM
# How it was run: (§1)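 SGC-7901/DDP cells given DDP (15 μM) alone or with compound at 8 and 16 μM (parent) or 3 and 6 μM (derivatives). PI3K, Akt, mTOR and their phosphorylated forms detected by Western blotting.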
# SGC-7901 [5] = assay: Induction of apoptosis in human SGC-7901 cells assessed as viable cells at 3 uM by FITC/PI staining based flow cytometry analysis (reference value: 94.3 %); assay type: functional; conditions: read-out: Activity
# [6] = Effect on PI3K/AKT/mTOR signaling pathway in human SGC-7901 cells assessed as reduction in phosphorylated mTOR expression at 3 to 6 uM by Western blotting analysis; assay type: cell-based; conditions: filed as modulator, dose 3-6 µM; how it was run: as §1
# SGC-7901 [7] = assay: Induction of apoptosis in human SGC-7901 cells assessed as upregulation of cleaved caspase 3 expression level by Western blotting analysis; assay type: functional, cell-based; conditions: dose 3-6 µM
# [8] = Effect on PI3K/AKT/mTOR signaling pathway in human SGC-7901 cells assessed as change in total mTOR expression at 3 to 6 uM by Western blotting analysis; assay type: cell-based; conditions: dose 3-6 µM; how it was run: as §1
# [9] = Effect on PI3K/AKT/mTOR signaling pathway in human SGC-7901 cells assessed as reduction in phosphorylated PI3K expression at 3 to 6 uM by Western blotting analysis; assay type: cell-based; conditions: filed as modulator, dose 3-6 µM; how it was run: as §1
# SGC-7901 [10] = assay: Induction of apoptosis in human SGC-7901 cells assessed as necrotic cells at 3 uM by FITC/PI staining based flow cytometry analysis (reference value: 0.068 %); assay type: functional
# SGC-7901 [11] = assay: Induction of cell cycle arrest in human SGC-7901 cells assessed as accumulation at G0/G1 phase at 3 to 6 uM by flow cytometry analysis; assay type: functional, cell-based; conditions: dose 3-6 µM
# How it was run: (§2)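 SGC-7901/DDP cells exposed to DDP (15 μM) with compound at 8 and 16 μM (parent) or 3 and 6 μM (derivatives). Cell-cycle distribution measured by flow cytometry, with G0/G1 fraction scored.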
# SGC-7901 [12] = assay: Induction of apoptosis in human SGC-7901 cells assessed as late apoptotic cells at 3 uM by FITC/PI staining based flow cytometry analysis (reference value: 2.56 %); assay type: functional
# [13] = Effect on PI3K/AKT/mTOR signaling pathway in human SGC-7901 cells assessed as change in total AKT expression at 3 to 6 uM by Western blotting analysis; assay type: cell-based; conditions: dose 3-6 µM; how it was run: as §1
# [14] = Effect on PI3K/AKT/mTOR signaling pathway in human SGC-7901 cells assessed as change in total PI3K expression at 3 to 6 uM by Western blotting analysis; assay type: cell-based; conditions: dose 3-6 µM; how it was run: as §1
# [15] = Effect on PI3K/AKT/mTOR signaling pathway in human SGC-7901 cells assessed as reduction in phosphorylated AKT expression at 8 to 16 uM by Western blotting analysis; assay type: cell-based; conditions: filed as modulator, dose 8-16 µM; how it was run: as §1
# SGC-7901 [16] = assay: Induction of apoptosis in human SGC-7901 cells assessed as late apoptotic cells at 8 uM by FITC/PI staining based flow cytometry analysis (reference value: 2.56 %); assay type: functional
# SGC-7901 [17] = assay: Induction of cell cycle arrest in human SGC-7901 cells assessed as accumulation at G0/G1 phase at 8 to 16 uM by flow cytometry analysis; assay type: functional, cell-based; conditions: dose 8-16 µM; how it was run: as §2
# [18] = Effect on PI3K/AKT/mTOR signaling pathway in human SGC-7901 cells assessed as change in total PI3K expression at 8 to 16 uM by Western blotting analysis; assay type: cell-based; conditions: dose 8-16 µM; how it was run: as §1
# [19] = Effect on PI3K/AKT/mTOR signaling pathway in human SGC-7901 cells assessed as reduction in phosphorylated PI3K expression at 8 to 16 uM by Western blotting analysis; assay type: cell-based; conditions: filed as modulator, dose 8-16 µM; how it was run: as §1
# SGC-7901 [20] = assay: Induction of apoptosis in human SGC-7901 cells assessed as viable cells at 8 uM by FITC/PI staining based flow cytometry analysis (reference value: 94.3 %); assay type: functional; conditions: read-out: Activity
# [21] = Effect on PI3K/AKT/mTOR signaling pathway in human SGC-7901 cells assessed as change in total mTOR expression at 8 to 16 uM by Western blotting analysis; assay type: cell-based; conditions: dose 8-16 µM; how it was run: as §1
# SGC-7901 [22] = assay: Induction of apoptosis in human SGC-7901 cells assessed as early apoptotic cells at 8 uM by FITC/PI staining based flow cytometry analysis (reference value: 3.06 %); assay type: functional
# [23] = Effect on PI3K/AKT/mTOR signaling pathway in human SGC-7901 cells assessed as change in total AKT expression at 8 to 16 uM by Western blotting analysis; assay type: cell-based; conditions: dose 8-16 µM; how it was run: as §1
# SGC-7901 [24] = assay: Induction of apoptosis in human SGC-7901 cells assessed as necrotic cells at 8 uM by FITC/PI staining based flow cytometry analysis (reference value: 0.068 %); assay type: functional
# [25] = Effect on PI3K/AKT/mTOR signaling pathway in human SGC-7901 cells assessed as reduction in phosphorylated mTOR expression at 8 to 16 uM by Western blotting analysis; assay type: cell-based; conditions: filed as modulator, dose 8-16 µM; how it was run: as §1
smiles,measurement,setting,value
Clc1ccc([C@@H]2CC[C@@H](NCc3ccc4c(c3)OCO4)c3ccccc32)cc1Cl,Activity,SGC-7901 [1],inactive
O=C(CCCCl)N[C@H]1CC[C@H](c2ccc(Cl)c(Cl)c2)c2ccccc21,Activity,SGC-7901 [1],inactive
NCCN[C@@H]1CC[C@@H](c2ccc(Cl)c(Cl)c2)c2ccccc21 (relative stereo),Activity,SGC-7901 [1],Active
same,IC50,SGC-7901 [2],11 µM
NCCCCCCN[C@@H]1CC[C@@H](c2ccc(Cl)c(Cl)c2)c2ccccc21 (relative stereo),Activity,SGC-7901 [1],Active
same,IC50,SGC-7901 [2],11.1 µM
Clc1ccc([C@H]2CC[C@H](NCCN3CCNCC3)c3ccccc32)cc1Cl (relative stereo),Activity,SGC-7901 [3],4.06%
same,Activity,SGC-7901 [1],Active
same,Activity,[4],Active
same,viability at 3 µM,SGC-7901 [5],34.5%
same,Activity,[6],Active
same,Activity,SGC-7901 [7],Dose-Dependent Effect
same,Activity,[8],inactive
same,Activity,[9],Active
same,Activity,SGC-7901 [10],20.3%
same,Activity,SGC-7901 [11],Active
same,Activity,SGC-7901 [12],41%
same,IC50,SGC-7901 [2],5.2 µM
same,Activity,[13],inactive
NCCCCN[C@@H]1CC[C@H](c2ccc(Cl)c(Cl)c2)c2ccccc21 (relative stereo),Activity,SGC-7901 [1],Active
same,IC50,SGC-7901 [2],6.3 µM
NCCCCCCN[C@@H]1CC[C@H](c2ccc(Cl)c(Cl)c2)c2ccccc21 (relative stereo),Activity,SGC-7901 [1],Active
same,IC50,SGC-7901 [2],18.9 µM
CC(C)(C)OC(=O)N1CCN(CCN[C@@H]2CC[C@@H](c3ccc(Cl)c(Cl)c3)c3ccccc32)CC1 (relative stereo),IC50,SGC-7901 [2],17.1 µM
NCCN[C@@H]1CC[C@H](c2ccc(Cl)c(Cl)c2)c2ccccc21 (relative stereo),Activity,SGC-7901 [1],Active
same,IC50,SGC-7901 [2],10.7 µM
NCCCCN[C@@H]1CC[C@@H](c2ccc(Cl)c(Cl)c2)c2ccccc21 (relative stereo),Activity,SGC-7901 [3],2.67%
same,Activity,SGC-7901 [1],Active
same,Activity,[4],Active
same,viability at 3 µM,SGC-7901 [5],30.7%
same,Activity,[6],Active
same,Activity,[14],inactive
same,Activity,SGC-7901 [7],Dose-Dependent Effect
same,Activity,[8],inactive
same,Activity,[9],Active
same,Activity,SGC-7901 [10],14.1%
same,Activity,SGC-7901 [11],Active
same,Activity,SGC-7901 [12],44.6%
same,IC50,SGC-7901 [2],6.28 µM
CC(=O)N[C@H]1CC[C@H](c2ccc(Cl)c(Cl)c2)c2ccccc21 (relative stereo),Activity,SGC-7901 [1],inactive
CCCCN[C@@H]1CC[C@@H](c2ccc(Cl)c(Cl)c2)c2ccccc21 (relative stereo),Activity,SGC-7901 [1],Active
COc1ccc(CN[C@@H]2CC[C@@H](c3ccc(Cl)c(Cl)c3)c3ccccc32)cc1 (relative stereo),Activity,SGC-7901 [1],Active
COc1ccc(CN[C@@H]2CC[C@@H](c3ccc(Cl)c(Cl)c3)c3ccccc32)cc1OC (relative stereo),Activity,SGC-7901 [1],inactive
COc1cccc(CN[C@@H]2CC[C@@H](c3ccc(Cl)c(Cl)c3)c3ccccc32)c1 (relative stereo),Activity,SGC-7901 [1],inactive
Cc1ccc(CN[C@@H]2CC[C@@H](c3ccc(Cl)c(Cl)c3)c3ccccc32)cc1 (relative stereo),Activity,SGC-7901 [1],inactive
Clc1ccc(CN[C@@H]2CC[C@@H](c3ccc(Cl)c(Cl)c3)c3ccccc32)cc1Cl (relative stereo),Activity,SGC-7901 [1],inactive
Clc1ccc([C@@H]2CC[C@@H](NCc3cccc4ccccc34)c3ccccc32)cc1Cl (relative stereo),Activity,SGC-7901 [1],inactive
Clc1ccc([C@@H]2CC[C@@H](NCc3ccccc3)c3ccccc32)cc1Cl (relative stereo),Activity,SGC-7901 [1],Active
FC(F)(F)c1cccc(CN[C@@H]2CC[C@@H](c3ccc(Cl)c(Cl)c3)c3ccccc32)c1 (relative stereo),Activity,SGC-7901 [1],inactive
N[C@@H]1CC[C@H](c2ccc(Cl)c(Cl)c2)c2ccccc21 (relative stereo),Activity,SGC-7901 [1],inactive
N[C@H]1CC[C@H](c2ccc(Cl)c(Cl)c2)c2ccccc21 (relative stereo),Activity,SGC-7901 [1],inactive
CN[C@H]1CC[C@@H](c2ccc(Cl)c(Cl)c2)c2ccccc21 [SERTRALINE],Activity,[15],Active
same,Activity,[4],Active
same,Activity,[6],Active
same,Activity,SGC-7901 [16],20.9%
same,Activity,SGC-7901 [17],Active
same,Activity,[18],inactive
same,Activity,SGC-7901 [7],Dose-Dependent Effect
same,Activity,[9],Active
same,Activity,[19],Active
same,viability at 8 µM,SGC-7901 [20],55.2%
same,Activity,[21],inactive
same,Activity,SGC-7901 [22],4.21%
same,Activity,[23],inactive
same,IC50,SGC-7901 [2],18.7 µM
same,Activity,SGC-7901 [24],19.7%
same,Activity,[25],Active
